Laboratory results: ChEMBL document CHEMBL1123589, “Phenylpiperazine-based radiopharmaceuticals for brain imaging. 3. Synthesis and evaluation of radioiodinated 1-alkyl-4-phenylpiperazines” (J Med Chem, 1987)
“And” between values parts separate entries of the source, which are not always exact repeats. Equal entries are not always repeated.

How the values were obtained:
Settings in all cases: in vivo
Canis familiaris [1] = test: The biodistribution of the [131I]-labeled compound in dog (mass= 5.7 kg), 2 hr after intravenous injection was evaluated in cortex; assay type: ADME, organism-based, Canis lupus familiaris
Outline: (§1)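 One female dog (5.7 kg) premedicated im with acepromazine maleate, then anesthetized iv with sodium nembutal/saline (1:1). Given 1.0 mCi iv of ¹³¹I-labeled agent. Killed 2 h post-dose with iv nembutal. Tissues excised, weighed and counted; blood, fat and muscle masses estimated as 7.5%, 27.5% and 40% of body weight. Expressed as % ID/organ and % ID·kg/g.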

Canis familiaris [2] = test: The biodistribution of the [131I]-labeled compound in dog (mass= 5.7 kg), 2 hr after intravenous injection was evaluated in lung (ID.kg/g); assay type: ADME, organism-based, Canis lupus familiaris; outline: as §1
Rattus norvegicus [3] = test: The biodistribution of the [125I]-labeled compound in rats after intravenous injection was evaluated in fat at 0.25 hr; value ranges from 0.03-0.05 (ID.kg/g); assay type: ADME, organism-based, Adipose tissue
Outline: (§2)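 Male Sprague-Dawley rats (250–300 g) under ether anesthesia were given an iv injection of no-carrier-added 125I-labelled agent (10–15 μCi in 0.1 mL saline). The agent was iodinated with chloramine-T in acetate buffer and purified by C-18 HPLC. Groups of N = 3 were killed at 0.25, 1 and 4 h. Blood and tissues were weighed and γ-counted. Values are % ID·kg/g, mean (range).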

Rattus norvegicus [4] = test: The biodistribution of the [125I]-labeled compound in rats after intravenous injection was evaluated in adrenal at 0.25 hrs; value ranges from 1.43-1.71 (ID.kg/g); assay type: ADME, organism-based; outline: as §2
Rattus norvegicus [5] = test: The biodistribution of the [125I]-labeled compound in rats after intravenous injection was evaluated in heart at 4.00 hrs; value ranges from 0.11-0.15 (ID.kg/g); assay type: ADME, organism-based
Outline: (§3)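 Male Sprague-Dawley rats (250–300 g), under ether anesthesia, given 10–15 μCi of the NCA ¹²⁵I-labeled agent iv in 0.1 mL saline. Groups of N = 3 were killed at 0.25, 1 or 4 h. Blood and tissues were removed, weighed and counted in a γ-well scintillation counter. Values are mean % ID·kg/g (range).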

Rattus norvegicus [6] = test: The biodistribution of the [125I]-labeled compound in rats after intravenous injection was evaluated in brain at 4.00 hrs; value ranges from 0.25-0.41 (ID.kg/g); assay type: ADME, organism-based; outline: as §2
Rattus norvegicus [7] = test: The biodistribution of the [125I]-labeled compound in rats after intravenous injection was evaluated in kidney at 4.00 hrs; value ranges from 0.32-0.42 (ID.kg/g); assay type: ADME, organism-based; outline: as §3
Rattus norvegicus [8] = test: The biodistribution of the [125I]-labeled compound in rats after intravenous injection was evaluated in thyroid at 1.00 hrs; value ranges from 1.69-2.41 (ID.kg/g); assay type: ADME, organism-based, Thyroid gland
Outline: (§4)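 Male Sprague-Dawley rats (250–300 g) under ether anesthesia given iv 0.1 mL saline containing 10–15 μCi of NCA ¹²⁵I-labeled agent (chloramine-T iodination, HPLC-purified). Groups of 3 killed at 0.25, 1 and 4 h. Blood and tissues excised, weighed and γ-counted. Values are mean (range) of % injected dose × body mass (kg) per gram of tissue.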

Rattus norvegicus [9] = test: The biodistribution of the [125I]-labeled compound in rats after intravenous injection was evaluated in fat at 4.00 hrs (ID.kg/g); assay type: ADME, organism-based, Adipose tissue; outline: as §2
Rattus norvegicus [10] = test: The biodistribution of the [125I]-labeled compound in rats after intravenous injection was evaluated in blood at 0.25 hrs (ID.kg/g); assay type: ADME, organism-based; outline: as §2
Rattus norvegicus [11] = test: The biodistribution of the [125I]-labeled compound in rats after intravenous injection was evaluated in lung at 1.00 hrs; value ranges from 1.20-1.42( ID.kg/g); assay type: ADME, organism-based; outline: as §3
Rattus norvegicus [12] = test: The biodistribution of the [125I]-labeled compound in rats after intravenous injection was evaluated in blood at 4.00 hrs (ID.kg/g); assay type: ADME, organism-based; outline: as §2
Canis familiaris [13] = test: The biodistribution of the [131I]-labeled compound in dog (mass= 5.7 kg), 2 hr after intravenous injection was evaluated in blood (ID.kg/g); assay type: ADME, organism-based, Canis lupus familiaris; outline: as §1
Canis familiaris [14] = test: The biodistribution of the [131I]-labeled compound in dog (mass= 5.7 kg), 2 hr after intravenous injection was evaluated in brain (ID.kg/g); assay type: ADME, organism-based, Canis lupus familiaris; outline: as §1
Canis familiaris [15] = test: The biodistribution of the [131I]-labeled compound in dog (mass= 5.7 kg), 2 hr after intravenous injection was evaluated in cerebellum; assay type: ADME, organism-based, Canis lupus familiaris; outline: as §1
Canis familiaris [16] = test: The biodistribution of the [131I]-labeled compound in dog (mass= 5.7 kg), 2 hr after intravenous injection was evaluated in kidney (ID.kg/g); assay type: ADME, organism-based, Canis lupus familiaris; outline: as §1
Rattus norvegicus [17] = test: The biodistribution of the [125I]-labeled compound in rats after intravenous injection was evaluated in adrenal at 4.00 hrs; value ranges from 0.81-1.19 (ID.kg/g); assay type: ADME, organism-based; outline: as §2
Rattus norvegicus [18] = test: The biodistribution of the [125I]-labeled compound in rats after intravenous injection was evaluated in blood at 1.00 hrs (ID.kg/g); assay type: ADME, organism-based; outline: as §2
Canis familiaris [19] = test: The biodistribution of the [131I]-labeled compound in dog (mass= 5.7 kg), 2 hr after intravenous injection was evaluated in cerebellum (ID.kg/g); assay type: ADME, organism-based, Canis lupus familiaris; outline: as §1
Canis familiaris [20] = test: The biodistribution of the [131I]-labeled compound in dog (mass= 5.7 kg), 2 hr after intravenous injection was evaluated in adrenal (ID.kg/g); assay type: ADME, organism-based, Canis lupus familiaris; outline: as §1
Rattus norvegicus [21] = test: The biodistribution of the [125I]-labeled compound in rats after intravenous injection was evaluated in brain at 1.00 hrs (ID.kg/g); assay type: ADME, organism-based; outline: as §2
Rattus norvegicus [22] = test: The biodistribution of the [125I]-labeled compound in rats after intravenous injection was evaluated in fat at 1.00 hrs (ID.kg/g); assay type: ADME, organism-based, Adipose tissue; outline: as §2
Canis familiaris [23] = test: The biodistribution of the [131I]-labeled compound in dog (mass= 5.7 kg), 2 hr after intravenous injection was evaluated in thyroid (ID.kg/g); assay type: ADME, organism-based, Canis lupus familiaris, Thyroid gland; outline: as §1
Rattus norvegicus [24] = test: The biodistribution of the [125I]-labeled compound in rats after intravenous injection was evaluated in muscle at 1.00 hrs (ID.kg/g); assay type: ADME, organism-based, Muscle tissue; outline: as §4
Rattus norvegicus [25] = test: The biodistribution of the [125I]-labeled compound in rats after intravenous injection was evaluated in thyroid at 0.25 hrs; value ranges from 3.39-4.05 (ID.kg/g); assay type: ADME, organism-based, Thyroid gland; outline: as §4
Rattus norvegicus [26] = test: The biodistribution of the [125I]-labeled compound in rats after intravenous injection was evaluated in heart at 0.25 hrs; value ranges from 0.26-0.32 (ID.kg/g); assay type: ADME, organism-based; outline: as §2
Rattus norvegicus [27] = test: The biodistribution of the [125I]-labeled compound in rats after intravenous injection was evaluated in muscle at 0.25 hrs (ID.kg/g); assay type: ADME, organism-based, Muscle tissue; outline: as §4
Canis familiaris [28] = test: The biodistribution of the [131I]-labeled compound in dog (mass= 5.7 kg), 2 hr after intravenous injection was evaluated in fat (ID.kg/g); assay type: ADME, organism-based, Canis lupus familiaris, Adipose tissue; outline: as §1
Rattus norvegicus [29] = test: The biodistribution of the [125I]-labeled compound in rats after intravenous injection was evaluated in liver at 1.00 hrs; value ranges from 0.19-0.24 (ID.kg/g); assay type: ADME, organism-based; outline: as §3
Rattus norvegicus [30] = test: The biodistribution of the [125I]-labeled compound in rats after intravenous injection was evaluated in brain at 0.25 hrs; value ranges from 0.32-0.38 (ID.kg/g); assay type: ADME, organism-based; outline: as §2
Rattus norvegicus [31] = test: The biodistribution of the [125I]-labeled compound in rats after intravenous injection was evaluated in kidney at 0.25 hr; value ranges from 0.48-0.58 (ID.kg/g); assay type: ADME, organism-based; outline: as §3

**Q.** Which Biodistribution (Canis familiaris [1]) does the source give for `CCCCN1CCN(c2ccc(I)cc2)CC1` here?
**A.** 0.1%

**Q.** What about the Biodistribution (Canis familiaris [2]) of the same compound?
**A.** 1.287% and 0.143%

**Q.** What about the Biodistribution (Rattus norvegicus [3]) of the same compound?
**A.** 0.05%

**Q.** What about the Biodistribution (Rattus norvegicus [4]) of the same compound?
**A.** 1.71%

**Q.** What about the Biodistribution (Rattus norvegicus [5]) of the same compound?
**A.** 0.15%

**Q.** And the Biodistribution (Rattus norvegicus [6])?
**A.** 0.41%

**Q.** What about the Biodistribution (Rattus norvegicus [7]) of the same compound?
**A.** 0.42%

**Q.** And the Biodistribution (Rattus norvegicus [8])?
**A.** 2.41%

**Q.** And the Biodistribution (Rattus norvegicus [9])?
**A.** 0.02%

**Q.** And the Biodistribution (Rattus norvegicus [10])?
**A.** 0.01 % ID·kg/g

**Q.** What about the Biodistribution (Rattus norvegicus [11]) of the same compound?
**A.** 1.42%

**Q.** What about the Biodistribution (Rattus norvegicus [12]) of the same compound?
**A.** 0.01 % ID·kg/g

**Q.** What about the Biodistribution (Canis familiaris [13]) of the same compound?
**A.** 1.072% and 0.148%

**Q.** What about the Biodistribution (Canis familiaris [14]) of the same compound?
**A.** 1.824% and 0.165%

**Q.** What about the Biodistribution (Canis familiaris [15]) of the same compound?
**A.** 1.571%

**Q.** What about the Biodistribution (Canis familiaris [16]) of the same compound?
**A.** 0.182%

**Q.** And the Biodistribution (Rattus norvegicus [17])?
**A.** 1.19%

**Q.** And the Biodistribution (Rattus norvegicus [18])?
**A.** 0.01 % ID·kg/g

**Q.** What about the Biodistribution (Canis familiaris [19]) of the same compound?
**A.** 0.165%

**Q.** And the Biodistribution (Canis familiaris [20])?
**A.** 0.121% and 0.633%

**Q.** And the Biodistribution (Rattus norvegicus [21])?
**A.** 0.28%

**Q.** What about the Biodistribution (Rattus norvegicus [22]) of the same compound?
**A.** 0.01 % ID·kg/g

**Q.** And the Biodistribution (Canis familiaris [23])?
**A.** 0.032% and 0.342%

**Q.** And the Biodistribution (Rattus norvegicus [24])?
**A.** 0.04 %ID·kg/g

**Q.** And the Biodistribution (Rattus norvegicus [25])?
**A.** 4.05%

**Q.** And the Biodistribution (Rattus norvegicus [26])?
**A.** 0.32%

**Q.** And the Biodistribution (Rattus norvegicus [27])?
**A.** 0.03 % ID·kg/g

**Q.** And the Biodistribution (Canis familiaris [28])?
**A.** 9.41% and 0.034%

**Q.** And the Biodistribution (Rattus norvegicus [29])?
**A.** 0.24%

**Q.** And the Biodistribution (Rattus norvegicus [30])?
**A.** 0.38%

**Q.** What about the Biodistribution (Rattus norvegicus [31]) of the same compound?
**A.** 0.58%
